Assay results published in paper PMC7654701 (Chemical communications (Cambridge, England), 2020).

Key:
class I HDACs = details: cited from earlier work
HDAC3 = HDAC3 (Homo sapiens, UniProt O15379); assay: Western blot analysis of HDAC3 degradation in breast cancer cells; type: cell-based
In short: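 MDA-MB-468 cells were treated with test compound for 14 h, and HDAC3 was assessed by western blot with band intensity normalized to α-tubulin. For the mechanism arm, cells were pretreated for 1 h with 1 μM MG132 or 10 μM VHL032 before 125 nM compound. A time course used 125 nM. For washout, cells got 125 nM for 14 h, then drug-free medium for additional time.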

HDACs = assay: HDAC-Glo I/II Assays; type: biochemical; details: Table S1
HDAC1 = HDAC1 (Homo sapiens, UniProt Q13547); assay: Western blot analysis of HDAC1 protein level in breast cancer cells; type: cell-based; details: MDA-MB-468 cells, 14 h treatment
Sequence of HDAC1 (Q13547 whole entry, canonical isoform): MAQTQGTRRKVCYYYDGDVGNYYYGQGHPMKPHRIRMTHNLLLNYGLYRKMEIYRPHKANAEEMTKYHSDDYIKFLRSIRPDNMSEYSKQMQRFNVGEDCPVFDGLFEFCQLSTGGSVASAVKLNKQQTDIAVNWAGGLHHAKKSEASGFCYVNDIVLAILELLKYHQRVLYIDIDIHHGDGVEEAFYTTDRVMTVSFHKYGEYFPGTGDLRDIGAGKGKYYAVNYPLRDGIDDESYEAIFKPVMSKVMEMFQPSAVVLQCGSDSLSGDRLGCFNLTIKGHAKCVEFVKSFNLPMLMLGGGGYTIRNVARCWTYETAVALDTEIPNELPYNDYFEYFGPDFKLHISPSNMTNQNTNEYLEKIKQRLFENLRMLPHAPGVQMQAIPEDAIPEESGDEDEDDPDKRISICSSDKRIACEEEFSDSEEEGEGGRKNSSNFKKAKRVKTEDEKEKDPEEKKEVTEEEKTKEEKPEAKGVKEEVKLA
In short: (§1)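 MDA-MB-468 cells were treated with test compound for 14 h, then the HDAC isoform protein level was assessed by western blot.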

HDAC2 = HDAC2 (Homo sapiens, UniProt Q92769); assay: Western blot analysis of HDAC2 protein level in breast cancer cells; type: cell-based; details: MDA-MB-468 cells, 14 h treatment
Sequence of HDAC2 (Q92769 whole entry): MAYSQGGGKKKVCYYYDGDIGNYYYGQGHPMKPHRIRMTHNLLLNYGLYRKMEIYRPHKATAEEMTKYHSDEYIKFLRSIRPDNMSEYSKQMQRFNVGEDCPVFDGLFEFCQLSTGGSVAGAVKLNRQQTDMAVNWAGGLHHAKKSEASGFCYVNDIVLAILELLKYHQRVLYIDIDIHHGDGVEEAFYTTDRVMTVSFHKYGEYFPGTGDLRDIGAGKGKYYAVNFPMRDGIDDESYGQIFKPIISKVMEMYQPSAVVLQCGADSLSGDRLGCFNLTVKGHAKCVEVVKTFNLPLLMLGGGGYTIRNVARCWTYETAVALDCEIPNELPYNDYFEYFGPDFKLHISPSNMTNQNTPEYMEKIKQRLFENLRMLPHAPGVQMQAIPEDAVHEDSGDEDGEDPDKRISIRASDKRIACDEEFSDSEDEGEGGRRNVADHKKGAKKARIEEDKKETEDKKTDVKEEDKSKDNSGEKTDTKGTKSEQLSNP
In short: as §1

HDAC6 = biological target: T1, HDAC6 (Homo sapiens, UniProt Q9UBN7); assay: Western blot analysis of HDAC6 protein level in MDA-MB-468 cells; type: cell-based; details: 14 h treatment
T1 sequence (Q9UBN7 1-1215): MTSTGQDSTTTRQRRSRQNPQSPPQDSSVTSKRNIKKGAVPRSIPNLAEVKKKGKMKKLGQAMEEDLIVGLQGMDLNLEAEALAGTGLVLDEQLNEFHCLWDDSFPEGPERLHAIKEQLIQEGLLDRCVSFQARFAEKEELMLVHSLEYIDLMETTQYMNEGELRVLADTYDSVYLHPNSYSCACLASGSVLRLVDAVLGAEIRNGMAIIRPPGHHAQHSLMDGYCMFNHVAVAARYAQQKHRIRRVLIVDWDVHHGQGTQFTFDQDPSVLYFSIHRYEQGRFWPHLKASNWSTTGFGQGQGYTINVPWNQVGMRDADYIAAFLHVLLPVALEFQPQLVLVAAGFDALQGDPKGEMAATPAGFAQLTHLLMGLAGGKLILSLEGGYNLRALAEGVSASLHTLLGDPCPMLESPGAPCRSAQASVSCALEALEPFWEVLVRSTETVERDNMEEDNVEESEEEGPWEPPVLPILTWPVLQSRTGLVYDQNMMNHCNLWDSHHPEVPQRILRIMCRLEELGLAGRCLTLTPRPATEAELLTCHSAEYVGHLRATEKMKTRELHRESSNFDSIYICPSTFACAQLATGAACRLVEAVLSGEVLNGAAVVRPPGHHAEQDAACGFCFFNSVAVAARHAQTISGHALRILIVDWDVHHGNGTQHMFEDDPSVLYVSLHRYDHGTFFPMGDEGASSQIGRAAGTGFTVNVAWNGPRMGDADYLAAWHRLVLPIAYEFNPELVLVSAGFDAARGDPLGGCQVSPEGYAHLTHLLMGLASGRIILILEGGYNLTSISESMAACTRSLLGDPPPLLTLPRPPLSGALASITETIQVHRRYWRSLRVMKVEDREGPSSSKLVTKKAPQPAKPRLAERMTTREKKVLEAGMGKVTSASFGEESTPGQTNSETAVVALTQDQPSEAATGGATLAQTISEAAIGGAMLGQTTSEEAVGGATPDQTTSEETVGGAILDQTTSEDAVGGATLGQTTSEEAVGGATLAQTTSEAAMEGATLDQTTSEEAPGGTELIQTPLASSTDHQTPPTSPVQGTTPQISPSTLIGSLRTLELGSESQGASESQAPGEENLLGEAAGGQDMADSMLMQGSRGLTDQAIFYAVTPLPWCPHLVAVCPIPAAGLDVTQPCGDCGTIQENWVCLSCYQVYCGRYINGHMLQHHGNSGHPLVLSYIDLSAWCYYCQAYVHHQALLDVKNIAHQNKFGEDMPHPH
In short: as §1

[1] = test system: histone acetylation at H3K27 and H4K5; assay: Western blot analysis of histone acetylation; type: cell-based
T47D = assay: Colony formation assay; type: cell-based; details: T47D breast cancer cells
In short: (§2)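 Cells were grown with test compound, and the medium with freshly added compound was replaced every five days until colonies reached suitable size. Colonies were then stained. Four biological replicates.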

HCC1143 = assay: Colony formation assay; type: cell-based; details: HCC1143 breast cancer cells
In short: as §2

BT549 = assay: Colony formation assay; type: cell-based; details: BT549 breast cancer cells
In short: as §2

MDA-MB-468 cells = assay: Colony formation assay; type: cell-based; details: difference was moderate
In short: as §2

Cytotoxicity = type: cell-based; details: Fig. S3

Sequence of HDAC3 (O15379 whole entry): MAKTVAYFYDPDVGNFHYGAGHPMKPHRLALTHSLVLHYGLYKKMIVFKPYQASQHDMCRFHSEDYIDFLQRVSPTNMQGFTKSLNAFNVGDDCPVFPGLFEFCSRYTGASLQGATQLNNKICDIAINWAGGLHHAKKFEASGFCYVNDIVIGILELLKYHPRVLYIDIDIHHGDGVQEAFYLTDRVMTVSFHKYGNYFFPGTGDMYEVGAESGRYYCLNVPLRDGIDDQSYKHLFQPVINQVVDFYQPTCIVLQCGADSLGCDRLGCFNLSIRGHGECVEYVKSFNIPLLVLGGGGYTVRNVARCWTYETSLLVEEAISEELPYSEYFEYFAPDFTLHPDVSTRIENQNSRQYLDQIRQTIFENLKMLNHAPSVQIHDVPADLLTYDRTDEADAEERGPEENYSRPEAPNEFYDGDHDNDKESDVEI
Sequence of HDAC3 (Q9Y618 whole entry partner): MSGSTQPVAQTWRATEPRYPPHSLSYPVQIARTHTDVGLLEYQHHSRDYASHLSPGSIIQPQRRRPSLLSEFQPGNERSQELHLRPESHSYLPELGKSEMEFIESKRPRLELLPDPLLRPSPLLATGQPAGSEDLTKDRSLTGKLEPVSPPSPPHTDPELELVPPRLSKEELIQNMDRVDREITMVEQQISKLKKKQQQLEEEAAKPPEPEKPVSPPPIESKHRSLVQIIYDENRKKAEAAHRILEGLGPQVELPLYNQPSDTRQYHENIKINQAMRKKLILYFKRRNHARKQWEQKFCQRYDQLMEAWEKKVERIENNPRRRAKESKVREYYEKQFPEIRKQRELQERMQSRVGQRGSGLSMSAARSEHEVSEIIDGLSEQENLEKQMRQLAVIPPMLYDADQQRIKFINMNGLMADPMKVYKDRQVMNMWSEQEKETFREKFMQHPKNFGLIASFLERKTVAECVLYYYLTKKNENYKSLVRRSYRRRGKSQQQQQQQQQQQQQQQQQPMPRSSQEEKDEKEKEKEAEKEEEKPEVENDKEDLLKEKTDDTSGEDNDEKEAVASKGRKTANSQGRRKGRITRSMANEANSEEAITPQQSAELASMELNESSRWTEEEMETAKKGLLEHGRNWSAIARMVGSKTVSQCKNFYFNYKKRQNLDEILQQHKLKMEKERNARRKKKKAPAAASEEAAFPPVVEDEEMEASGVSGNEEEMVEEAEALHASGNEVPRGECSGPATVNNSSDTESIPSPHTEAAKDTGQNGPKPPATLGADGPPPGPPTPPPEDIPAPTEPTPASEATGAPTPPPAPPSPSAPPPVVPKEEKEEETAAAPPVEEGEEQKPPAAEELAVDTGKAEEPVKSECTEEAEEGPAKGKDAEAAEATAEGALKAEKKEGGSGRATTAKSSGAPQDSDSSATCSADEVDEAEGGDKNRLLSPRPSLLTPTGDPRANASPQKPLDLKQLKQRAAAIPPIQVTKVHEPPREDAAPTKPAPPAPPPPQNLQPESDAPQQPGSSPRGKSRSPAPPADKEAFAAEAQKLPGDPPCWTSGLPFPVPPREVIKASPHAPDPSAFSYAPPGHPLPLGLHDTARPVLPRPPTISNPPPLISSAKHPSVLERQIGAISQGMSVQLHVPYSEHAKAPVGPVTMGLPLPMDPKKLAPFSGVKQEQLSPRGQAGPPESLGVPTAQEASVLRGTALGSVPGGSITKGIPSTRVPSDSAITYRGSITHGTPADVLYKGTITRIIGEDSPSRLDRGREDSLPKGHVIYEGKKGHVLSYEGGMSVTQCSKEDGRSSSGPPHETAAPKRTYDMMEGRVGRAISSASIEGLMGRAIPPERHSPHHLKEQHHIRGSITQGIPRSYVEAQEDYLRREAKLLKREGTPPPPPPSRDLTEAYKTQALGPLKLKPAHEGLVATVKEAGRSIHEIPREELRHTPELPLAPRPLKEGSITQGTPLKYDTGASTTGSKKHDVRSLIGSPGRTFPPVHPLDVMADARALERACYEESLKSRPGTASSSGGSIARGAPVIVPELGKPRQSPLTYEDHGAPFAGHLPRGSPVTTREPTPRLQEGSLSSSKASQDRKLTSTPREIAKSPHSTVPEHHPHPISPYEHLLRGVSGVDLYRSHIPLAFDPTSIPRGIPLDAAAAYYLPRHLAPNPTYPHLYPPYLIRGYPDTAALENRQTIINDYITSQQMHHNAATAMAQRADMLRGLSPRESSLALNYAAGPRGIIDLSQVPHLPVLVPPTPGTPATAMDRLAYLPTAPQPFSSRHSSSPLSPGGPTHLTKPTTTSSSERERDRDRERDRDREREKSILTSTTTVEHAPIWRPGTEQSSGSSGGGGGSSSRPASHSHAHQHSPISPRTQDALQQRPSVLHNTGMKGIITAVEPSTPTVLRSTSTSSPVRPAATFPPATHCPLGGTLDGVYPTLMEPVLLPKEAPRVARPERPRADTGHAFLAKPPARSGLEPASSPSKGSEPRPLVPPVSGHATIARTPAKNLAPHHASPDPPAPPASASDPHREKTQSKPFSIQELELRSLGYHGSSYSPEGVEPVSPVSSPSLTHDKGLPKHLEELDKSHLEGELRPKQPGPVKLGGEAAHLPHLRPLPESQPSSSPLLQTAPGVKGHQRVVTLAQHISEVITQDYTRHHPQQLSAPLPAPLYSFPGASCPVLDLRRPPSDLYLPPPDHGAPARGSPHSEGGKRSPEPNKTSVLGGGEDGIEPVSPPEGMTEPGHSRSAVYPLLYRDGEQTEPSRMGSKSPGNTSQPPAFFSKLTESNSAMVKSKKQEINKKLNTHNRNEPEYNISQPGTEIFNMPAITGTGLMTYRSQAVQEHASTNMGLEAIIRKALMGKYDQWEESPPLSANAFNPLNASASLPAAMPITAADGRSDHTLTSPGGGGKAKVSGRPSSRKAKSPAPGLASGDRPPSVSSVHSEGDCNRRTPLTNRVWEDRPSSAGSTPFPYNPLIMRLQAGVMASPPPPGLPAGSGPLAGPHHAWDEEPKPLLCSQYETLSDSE

CCCCNNC(=O)c1ccc(-c2ccccc2)cc1 [SR-3558]
HDAC isozyme binding preference (class I HDACs; benzoylhydrazide ZBG): preferentially binds to HDAC3 | inhibition of class I HDACs (class I HDACs): potent and selective inhibitor

CCCNNC(=O)c1ccc(-c2ccc(NC(=O)CCCCCCC(=O)N[C@H](C(=O)N3C[C@@H](O)C[C@@H]3C(=O)N[C@@H](C)c3ccc(-c4scnc4C)cc3)C(C)(C)C)cc2)cc1 [XZ9002-NC]
HDAC3 degradation (HDAC3; MDA-MB-468 cells, Fig. 2B): did not induce HDAC3 degradation

CCCNNC(=O)c1ccc(-c2ccc(NC(=O)CCCCCCC(=O)N[C@H](C(=O)N3C[C@H](O)C[C@H]3C(=O)N[C@@H](C)c3ccc(-c4scnc4C)cc3)C(C)(C)C)cc2)cc1 [XZ9002]
binding of HDAC3 compared with other HDACs (HDACs): more strongly | time for HDAC3 to rebound to the steady level after washout (HDAC3; MDA-MB-468, 125 nM for 14 h then drug-free medium): more than 12 h | HDAC3 degraded (HDAC3; MDA-MB-468, 125 nM, 8 h treatment): 70% | start of HDAC3 degradation (HDAC3; MDA-MB-468, 125 nM, time course): ≤ 2 h | HDAC3 degradation after pre-incubation with proteasome inhibitor MG132 (HDAC3; MDA-MB-468, XZ9002 125 nM, MG132 1 μM for 1 h): blocked | HDAC3 degradation after pre-incubation with VHL ligand VH032 (HDAC3; MDA-MB-468, XZ9002 125 nM, VH032 10 μM for 1 h): blocked | change in protein level of HDAC1 (HDAC1): no significant changes | change in protein level of HDAC2 (HDAC2): no significant changes | change in protein level of HDAC6 (HDAC6): no significant changes | histone acetylation ([1]; Fig. 2A and Fig. S2, moderate effects compared to 15 and CRBN-based PROTACs): dose-dependently increased | potency to induce histone hyperacetylation compared to 15 ([1]; Fig. S2): less potent | suppression of clonogenic growth compared to XZ9002-NC (T47D): markedly more potent | suppression of clonogenic growth compared to XZ9002-NC (HCC1143): markedly more potent | suppression of clonogenic growth compared to XZ9002-NC (BT549): markedly more potent | inhibition of clonogenic growth compared to XZ9002-NC (MDA-MB-468 cells): more effective | potency to induce cytotoxicity compared to 15 (Cytotoxicity): less potent
